Measurements from ChEMBL document CHEMBL1134551, “The effect of 1,3-diaryl-[1H]-pyrazole-4-acetamides on glucose utilization in ob/ob mice” (2001).

Experiments:
[1] = system: Mus musculus; assay: Percentage efficacy to normalize the blood glucose levels to that of normal mouse in ob/ob mouse after 3 days and 8 hours of 100 mg/kg dose administration; Nonsignificant; assay type: functional, organism-based; parameters: dose 100 mg/kg
Method in brief: (§1)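 Adult male C57BL ob/ob mice, n = 6/group, matched on day-0 blood glucose; non-diabetic animals (<150 mg/dL basal) excluded. Oral dosing each morning days 1-3 in 0.5% CMC with 0.2% Tween-80. Tail-nick blood glucose by YSI analyzer. % efficacy = {1 − ([glc]cpd − 100)/([glc]veh − 100)} × 100. Significance by t-test vs vehicle, p < 0.05.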

[2] = system: Mus musculus; assay: Percentage efficacy to normalize the blood glucose levels to that of normal mouse in ob/ob mouse after 3 days and 4 hours of 100 mg/kg dose administration.; assay type: functional; method in brief: as §1
[3] = system: Mus musculus; assay: Percentage efficacy to normalize the blood glucose levels to that of normal mouse in ob/ob mouse after 3 days and 8 hours of 300 mg/kg dose administration.; assay type: functional; method in brief: as §1
[4] = system: Mus musculus; assay: Percentage efficacy to normalize the blood glucose levels to that of normal mouse in ob/ob mouse after 3 days and 4 hours of 300 mg/kg dose administration.; assay type: functional; method in brief: as §1
[5] = system: Mus musculus; assay: Percentage efficacy to normalize the blood glucose levels to that of normal mouse in ob/ob mouse after 3 days and 4 hours of 100 mg/kg dose administration; Nonsignificant; assay type: functional, organism-based; parameters: dose 100 mg/kg; method in brief: as §1
[6] = system: Mus musculus; assay: Percentage efficacy to normalize the blood glucose levels to that of normal mouse in ob/ob mouse after 3 days and 8 hours of 100 mg/kg dose administration.; assay type: functional; method in brief: as §1
[7] = system: Mus musculus; assay: Percentage efficacy to normalize the blood glucose levels to that of normal mouse in ob/ob mouse after 3 days and 8 hours of 300 mg/kg dose administration; Nonsignificant; assay type: functional, organism-based; parameters: dose 300 mg/kg; method in brief: as §1
[8] = system: Mus musculus; assay: Percentage efficacy to normalize the blood glucose levels to that of normal mouse in ob/ob mouse after 3 days and 4 hours of 300 mg/kg dose administration; Nonsignificant; assay type: functional, organism-based; parameters: dose 300 mg/kg; method in brief: as §1
[9] = system: Mus musculus; assay: Percentage efficacy to normalize the blood glucose levels to that of normal mouse in ob/ob mouse after 3 days and 4 hours of 30 mg/kg dose administration.; assay type: functional; method in brief: as §1
[10] = organism: Mus musculus; assay: Effective dose for glucose lowering in ob/ob mice; assay type: functional
Method in brief: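 ob/ob mice, once-daily oral dosing for 3 days in 0.5% CMC/0.2% Tween-80, or in 40% microemulsion (Cremophor RH40, corn oil-monoglyceride, propylene glycol, ethanol) where stated; tail-nick blood glucose. % efficacy computed as below at selected doses; ED50 from sigmoidal fit of dose-response curve.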

[11] = system: Mus musculus; assay: Percentage efficacy to normalize the blood glucose levels to that of normal mouse in ob/ob mouse after 3 days and 8 hours of 30 mg/kg dose administration.; assay type: functional; method in brief: as §1
[12] = system: Mus musculus; assay: Percentage efficacy to normalize the blood glucose levels to that of normal mouse in ob/ob mouse after 3 days and 4 hours of 30 mg/kg dose administration; Nonsignificant; assay type: functional, organism-based; parameters: dose 30 mg/kg; method in brief: as §1

CN(C)C(=O)Cc1cn(-c2cccc(C(F)(F)F)c2)nc1-c1ccc2sc3ccccc3c2c1
Efficacy [1]: Not significant
Efficacy [2]: 59%

CCN(CC)C(=O)Cc1cn(-c2cccc(C(F)(F)F)c2)nc1-c1ccc(Cl)c(Cl)c1
Efficacy [3]: 50%
Efficacy [4]: 45%

CN(C)C(=O)Cc1cn(-c2ccc(F)cc2)nc1-c1ccc(Cl)c(Cl)c1
Efficacy [3]: 39%
Efficacy [4]: 84%

CN(C)C(=O)Cc1cn(-c2cccc(C(F)(F)F)c2)nc1-c1ccc(C(C)(C)C)cc1
Efficacy [1]: Not significant
Efficacy [5]: Not significant

COc1ccc(-c2nn(-c3cccc(C(F)(F)F)c3)cc2CC(=O)N(C)C)cc1OC
Efficacy [5]: Not significant
Efficacy [6]: 85%

CN(C)C(=O)Cc1cn(-c2cccc(C(F)(F)F)c2)nc1-c1ccc2c(c1)C(C)(O)c1ccccc1-2 (centres undefined)
Efficacy [2]: 73%
Efficacy [6]: 64%

CN(C)C(=O)Cc1cn(-c2cccc(C(F)(F)F)c2)nc1-c1ccc2c(c1)Cc1ccccc1O2
Efficacy [2]: 65%
Efficacy [6]: 96%

O=C(Cc1cn(-c2cccc(C(F)(F)F)c2)nc1-c1ccc(Cl)c(Cl)c1)N1CCCCC1
Efficacy [7]: Not significant
Efficacy [8]: Not significant

CN(C)C(=O)Cc1cn(-c2cccc(C(F)(F)F)c2)nc1-c1ccc(Oc2ccccc2)cc1
Efficacy [1]: Not significant
Efficacy [5]: Not significant

CN1CCN(C(=O)Cc2cn(-c3cccc(C(F)(F)F)c3)nc2-c2ccc(Cl)c(Cl)c2)CC1
Efficacy [7]: Not significant
Efficacy [4]: 54%

CONC(=O)Cc1cn(-c2cccc(C(F)(F)F)c2)nc1-c1ccc(Cl)c(Cl)c1
Efficacy [3]: 35%
Efficacy [4]: 48%

CN(C)C(=O)Cc1cn(-c2cccc(C(F)(F)F)c2)nc1-c1ccccc1
Efficacy [3]: 36%
Efficacy [4]: 71%

O=C(O)Cc1cn(-c2cccc(C(F)(F)F)c2)nc1-c1ccc(Cl)c(Cl)c1
Efficacy [7]: Not significant
Efficacy [8]: Not significant

Cc1cc(C)cc(-n2cc(CC(=O)N(C)C)c(-c3ccc(Cl)c(Cl)c3)n2)c1
Efficacy [7]: Not significant
Efficacy [8]: Not significant

CN(C)C(=O)Cc1cn(-c2cccc(C(F)(F)F)c2)nc1-c1ccc2c(c1)Cc1ccccc1-2
Efficacy [2]: 87%
Efficacy [9]: 113%
Efficacy [6]: 57%
ED50 [10]: 0.05 mg/kg/day
Efficacy [11]: 115%

Cc1cccc(-n2cc(CC(=O)N(C)C)c(-c3ccc(Cl)c(Cl)c3)n2)c1
Efficacy [1]: Not significant
Efficacy [5]: Not significant

CN(C)C(=O)Cc1cn(-c2cccc(C(F)(F)F)c2)nc1-c1cc2ccccc2c2ccccc12
Efficacy [1]: Not significant
Efficacy [5]: Not significant

O=C(Cc1cn(-c2cccc(C(F)(F)F)c2)nc1-c1ccc(Cl)c(Cl)c1)N1CCN(C(c2ccccc2)c2ccccc2)CC1
Efficacy [5]: Not significant
Efficacy [12]: Not significant
Efficacy [6]: 45%
Efficacy [11]: 48%

O=C(Cc1cn(-c2cccc(C(F)(F)F)c2)nc1-c1ccc(Cl)c(Cl)c1)N1CCOCC1
Efficacy [7]: Not significant
Efficacy [8]: Not significant

CN(C)C(=O)Cc1cn(-c2ccc(Cl)cc2)nc1-c1ccc(Cl)c(Cl)c1
Efficacy [3]: 52%
Efficacy [4]: 47%

CN(C)C(=O)Cc1cn(-c2cccc(C(F)(F)F)c2)nc1-c1ccc2c(c1)Cc1ccccc1C2
Efficacy [2]: 79%
Efficacy [6]: 70%

CN(C)C(=O)Cc1cn(-c2cccc(C(F)(F)F)c2)nc1-c1ccc2c(c1)C(=O)c1ccccc1-2
Efficacy [2]: 107%
Efficacy [6]: 78%

O=C(Cc1cn(-c2cccc(F)c2)nc1-c1ccc(Cl)c(Cl)c1)N1CCCC1
Efficacy [3]: 75%
Efficacy [4]: 74%

Cc1ccc(-c2nn(-c3cccc(C(F)(F)F)c3)cc2CC(=O)N(C)C)cc1
Efficacy [3]: 36%
Efficacy [4]: 58%

CN(C)C(=O)Cc1cn(-c2cccc(C(F)(F)F)c2)nc1-c1ccc(Cc2ccccc2)cc1
Efficacy [1]: Not significant
Efficacy [5]: Not significant

CN(C)C(=O)Cc1cn(-c2cccc(C(F)(F)F)c2)nc1-c1ccc(-c2ccc(F)cc2)cc1
Efficacy [5]: Not significant
Efficacy [6]: 81%

CN(C)C(=O)Cc1cn(-c2cccc(C(F)(F)F)c2)nc1-c1cccc(-c2ccccc2)c1
Efficacy [1]: Not significant
Efficacy [5]: Not significant

CN(C)C(=O)Cc1cn(-c2cccc(C(F)(F)F)c2)nc1-c1ccc(Cl)cc1
Efficacy [3]: 78%
Efficacy [8]: Not significant

CN(C)C(=O)Cc1cn(-c2ccc(Cl)c(Cl)c2)nc1-c1ccc(Cl)c(Cl)c1
Efficacy [3]: 53%
Efficacy [4]: 34%

CN(C)C(=O)Cc1cn(-c2ccc(C(F)(F)F)cc2)nc1-c1ccc(Cl)c(Cl)c1
Efficacy [3]: 37%
Efficacy [4]: 45%

CN(C)C(=O)Cc1cn(-c2cccc(C(F)(F)F)c2)nc1-c1ccccc1-c1ccccc1
Efficacy [1]: Not significant
Efficacy [5]: Not significant

CN(C)C(=O)Cc1cn(-c2ccc(C(C)(C)C)cc2)nc1-c1ccc(Cl)c(Cl)c1
Efficacy [1]: Not significant
Efficacy [5]: Not significant

CN(C)C(=O)Cc1cn(-c2cccc(C(F)(F)F)c2)nc1-c1ccc2ccccc2c1
Efficacy [1]: Not significant
Efficacy [5]: Not significant

CN(C)C(=O)Cc1cn(-c2cccc(C(F)(F)F)c2)nc1-c1ccc2oc3ccccc3c2c1
Efficacy [1]: Not significant
Efficacy [5]: Not significant

O=C(Cc1cn(-c2cccc(C(F)(F)F)c2)nc1-c1ccc(Cl)c(Cl)c1)N1CCCC1
Efficacy [3]: 76%
Efficacy [4]: 72%

CN(C(=O)Cc1cn(-c2cccc(C(F)(F)F)c2)nc1-c1ccc(Cl)c(Cl)c1)c1ccccc1
Efficacy [7]: Not significant
Efficacy [4]: 57%

CN(C)C(=O)Cc1cn(-c2cccc(C(F)(F)F)c2)nc1-c1cccc2ccccc12
Efficacy [1]: Not significant
Efficacy [5]: Not significant

CN(C)C(=O)Cc1cn(-c2cccc(C(F)(F)F)c2)nc1-c1ccc(-c2ccc(-c3ccccc3)cc2)cc1
Efficacy [1]: Not significant
Efficacy [5]: Not significant

CN(C)C(=O)Cc1cn(-c2cccc(C(F)(F)F)c2)nc1-c1ccc(Cl)c(Cl)c1
Efficacy [3]: 63%
Efficacy [8]: Not significant

O=C(Cc1cn(-c2cccc(C(F)(F)F)c2)nc1-c1ccc(Cl)c(Cl)c1)N(Cc1ccccc1)Cc1ccccc1
Efficacy [2]: 52%
Efficacy [6]: 49%

CN(C)C(=O)Cc1cn(-c2cc(C(F)(F)F)cc(C(F)(F)F)c2)nc1-c1ccc(Cl)c(Cl)c1
Efficacy [7]: Not significant
Efficacy [8]: Not significant

CN(C)C(=O)Cc1cn(-c2cccc(C(F)(F)F)c2)nc1-c1ccc(-c2ccccc2)cc1
Efficacy [2]: 84%
Efficacy [9]: 80%
Efficacy [6]: 69%
ED50 [10]: 1.3 mg/kg/day
Efficacy [11]: 94%

CN(C)C(=O)Cc1cn(-c2cccc(C(F)(F)F)c2)nc1-c1ccc2c(c1)CCc1ccccc1-2
Efficacy [2]: 87%
Efficacy [6]: 111%

O=C(Cc1cn(-c2cccc(C(F)(F)F)c2)nc1-c1ccc(Cl)c(Cl)c1)NO
Efficacy [7]: Not significant
Efficacy [8]: Not significant

CN(C)C(=O)Cc1cn(-c2cccc([N+](=O)[O-])c2)nc1-c1ccc(Cl)c(Cl)c1
Efficacy [2]: -72%
Efficacy [6]: -88%

CN(C)C(=O)Cc1cn(-c2cccc(C(F)(F)F)c2)nc1-c1ccc2c(c1)C(C)(C)c1ccccc1-2
Efficacy [2]: 67%
Efficacy [6]: 83%

COc1ccc(-n2cc(CC(=O)N(C)C)c(-c3ccc(Cl)c(Cl)c3)n2)cc1
Efficacy [3]: 35%
Efficacy [4]: 39%

CCOC(=O)Cc1cn(-c2cccc(C(F)(F)F)c2)nc1-c1ccc(Cl)c(Cl)c1
Efficacy [7]: Not significant
Efficacy [8]: Not significant

CC(=O)OC1c2ccccc2-c2ccc(-c3nn(-c4cccc(C(F)(F)F)c4)cc3CC(=O)N(C)C)cc21 (centres undefined)
Efficacy [2]: 95%
Efficacy [6]: 108%

O=C(Cc1cn(-c2cccc(C(F)(F)F)c2)nc1-c1ccc(Cl)c(Cl)c1)Nc1ccccc1
Efficacy [7]: Not significant
Efficacy [8]: Not significant

O=C(Cc1cn(-c2cccc(C(F)(F)F)c2)nc1-c1ccc(Cl)c(Cl)c1)N1CCN(c2ccccc2)CC1
Efficacy [5]: Not significant
Efficacy [6]: 42%

CN(C)C(=O)Cc1cn(-c2cc(Cl)cc(Cl)c2)nc1-c1ccc(Cl)c(Cl)c1
Efficacy [7]: Not significant
Efficacy [4]: 52%

CN(C)C(=O)Cc1cn(-c2cccc(C(F)(F)F)c2)nc1-c1ccc2c(ccc3ccccc32)c1
Efficacy [2]: 90%
Efficacy [6]: 71%
